Assays:
[1] = tested on: U87MG cells; test: CCK-8 cell viability of U87MG cells with radiolabeled compounds; settings: 0.1 and 0.2 MBq
[2] = tested on: U87MG cells; test: In vitro uptake in U87MG cells; format: cell-based, human; settings: for Uptake percentage dose (%AD), total / Uptake %AD, intracellular: mean ± SD; for Uptake %AD, intracellular: internalized fraction (1 M NaOH lysis); for Share of radioactivity internalized by cells: after co-incubation 4 h
[3] = tested on: U87MG tumor; test: In vivo radiotherapy in U87MG tumor-bearing mice; settings: for Median survival: U87MG glioma-bearing mice; for Median survival / Tumor weight at the end of the treatment / Tumor volume: 66.6 MBq; for Tumor weight at the end of the treatment / Tumor volume: U87MG tumor-bearing mice, mean ± SD; for Tumor weight at the end of the treatment: 20 days post-treatment, n = 5/group
[4] = DLS hydrodynamic diameter and zeta potential; format: physicochemical; settings: mean ± SD
[5] = TEM morphology of self-assembled peptide; format: physicochemical
Outline: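 Peptide was dissolved in water above its CMC, with or without 1 mM GSH added to mimic intracellular reducing conditions. Samples were incubated 10 min, applied to copper grids and air-dried overnight. Particle morphology and size were imaged by TEM, with size given as mean ± SD.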

[6] = Critical micelle; format: physicochemical; settings: pyrene fluorescent probe, tangent method; DP1R 0.1-100 μM, each with 1 mM GSH
[7] = tested on: U87MG cells; test: Intracellular GSH content measurement; format: cell-based, human; settings: 24 h co-incubation
Outline: (§1)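 U87MG cells were seeded at 2 × 10^5 cells/well and grown 24 h at 37°C. They were then exposed 24 h in serum-free medium to PBS or to unlabeled or 64Cu-labeled peptide conjugate at 0, 25, 50 or 100 μM. Cells were PBS-washed, trypsinized, pelleted at 3000 rpm for 3 min and washed. Intracellular GSH (GSH/GSSG) and ROS were read with commercial kits. Values are mean ± SD.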

[8] = tested on: MCF-7 tumor; parameters: species or system mice; settings: mouse, in vivo
[9] = tested on: U87MG tumor; test: PET imaging in U87MG tumor-bearing mice; settings: mouse, in vivo; for Tumor uptake (PET ROI analysis): iv, 7.4 MBq
[10] = tested on: U87MG tumor; test: Tumor section staining; format: in vivo, mice; settings: tumor sections
[11] = tested on: MCF-7 tumor; parameters: species or system mice; settings: mouse, in vivo, 72 h
[12] = tested on: U87MG cells; test: Intracellular ROS level assay; format: cell-based, human; settings: 24 h co-incubation
Outline: as §1

[13] = tested on: U87MG tumor; test: Biodistribution study in U87MG tumor-bearing mice; settings: mouse, in vivo
[14] = 0.05 MBq, 4 h, 37°C, gamma counter
[15] = normalized to stained control (set as 1.0), mean ± SD

## [Cl][64Cu][Cl] [[^64Cu]CuCl2, reference compound]
[1]
  Cytotoxicity against tumor cells (in words): Neither 0.1 MBq nor 0.2 MBq free [^64Cu]CuCl2 demonstrated notable cytotoxicity
[2]; 0.05-1 MBq, 4 h
  Uptake by U87MG cells (in words): Negligible uptake
[3]
  Median survival: 20 days
  Tumor weight at the end of the treatment: 2.36 ± 0.35 g

## DOTA-PEP1-c(RGDyK) (head to tail) [DP1R]
[4]; DLS in PBS, after incubation with GSH
  Hydrodynamic diameter: 284.28 ± 27.99 nm
[4]; after incubation with GSH
  Zeta potential: −36.43 ± 1.89 mV
[4]; before incubation with GSH
  Zeta potential: 3.65 ± 0.49 mV
[5]; absence of GSH incubation
  Nanostructure formation under TEM: no nanostructure formation was observed
[5]; in water above the CMC, 1 mM GSH, 10 min incubation, mean ± SD
  Average diameter of micelle-like structures under TEM: approximately 27.55 ± 6.43 nm
[6]
  Critical micelle concentration (CMC): 13.962 µM
[7]; 25 μM
  Reduction of intracellular GSH levels: 17%
[7]; 100 μM
  Reduction of intracellular GSH levels: exceeding 52%

## [^64Cu]Cu-DOTA-PEP1-c(RGDyK) (head to tail) [[^64Cu]Cu-DP1R]
[8]
  Tumor uptake in MCF-7 subcutaneous tumor model (in words): no significant tumor uptake
[9]
  Retention index (RI): 21.90% (± 41.29%)
  Tumor retention vs. control via PET imaging: 2 fold
[9]; 4 h
  Tumor uptake (PET ROI analysis): 6.90 ± 0.98 %ID/g
[9]; 72 h
  Tumor uptake (PET ROI analysis): 6.20 ± 1.61 %ID/g
[2]; 0.05 MBq, 4 h
  Uptake %AD relative to the [^64Cu]Cu-DR group: 5.83 times
  Uptake %AD, intracellular: 8.27 ± 0.44 %AD
[2]; [14]
  Uptake percentage dose (%AD), total: 9.09 ± 0.48 %AD
[2]; 0.05 MBq
  Share of radioactivity internalized by cells: 90.98%
[2]; 0.1 MBq, 4 h
  Uptake percentage dose (%AD), total: 7.50 ± 0.32 %AD
[10]
  Apoptotic induction (TUNEL) vs PBS group: 101.6 fold
[10]; IHC, normalized to stained control (set as 1.0), mean ± SD
  Ki-67 relative expression (proliferative activity): 1.35 ± 0.17
[10]; [15]
  ROS relative fluorescence intensity: 7.87 ± 0.70
  TUNEL relative fluorescence intensity (apoptosis): 140.21 ± 24.88
  γ-H2AX relative fluorescence intensity (DNA damage): 59.3 ± 11.49
[10]; vs PBS group
  Decrease in Ki-67 index: 3.1 fold
[11]
  Tumor uptake (biodistribution): 0.47 ± 0.10 %ID/g
[12]
  Effect on intracellular ROS level (in words): enhance the ROS level
[3]
  Median survival: 36 days
  Tumor weight at the end of the treatment: 0.25 ± 0.03 g
[3]; twenty days after injection
  Tumor volume: 122.20 ± 19.92 mm^3
  Tumor volume of PBS group relative to treated group: 12.1 times
  Tumor volume of [^64Cu]Cu-DR group relative to [^64Cu]Cu-DP1R group: 3.33 times
[13]; 72 h
  Blood pool uptake (biodistribution): 1.01± 0.5 %ID/g
  Kidneys uptake (biodistribution): 1.43 ± 0.09 %ID/g
  Tumor uptake (biodistribution): 7.79 ± 1.08 %ID/g
[7]
  Effect on intracellular GSH (in words): effectively reduce intracellular GSH

## [^64Cu]Cu-DOTA-PEP2-c(RGDyK) (head to tail) [[^64Cu]Cu-DP2R]
[9]; 4 h
  Tumor uptake (PET ROI analysis): 5.53 ± 0.36 %ID/g
[9]; 72 h
  Tumor uptake (PET ROI analysis): 2.93 ± 0.36 %ID/g
[13]
  Lower 72h tumor retention relative to DP1R probe: 58%
[13]; 72 h
  Tumor uptake (biodistribution): 3.28 ± 0.45 %ID/g

## [^64Cu]Cu-DOTA-c(RGDyK) [[^64Cu]Cu-DR]
[2]; [14]
  Uptake percentage dose (%AD), total: 1.56 ± 0.78 %AD
[2]; 0.05 MBq, 4 h
  Uptake %AD, intracellular: 0.10 ± 0.02 %AD
[2]; 0.05 MBq
  Share of radioactivity internalized by cells: 87.82%
[3]
  Median survival: 26 days
  Tumor weight at the end of the treatment: 0.87 ± 0.03 g
[3]; twenty days after injection
  Tumor volume: 407.00 ± 66.34 mm^3
